In paper PMC3690177 (Bioorganic & medicinal chemistry letters, 2008):

Key:
CB1 receptors = CB1 receptors (Rattus norvegicus, UniProt P20272); experiment: GTPγS binding in rat cerebellar membrane preparations; assay type: biochemical; conditions: absence of WIN55,212-2; 100 nM–10 μM; data not shown
mice [1] = experiment: WIN55,212-2-induced catalepsy, ring catalepsy test; assay type: in vivo, mouse; conditions: for Effect on WIN55,212-2-induced catalepsy: 30 min prior to WIN55,212-2 5 mg-kg−1
Outline: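 Mice were pretreated i.p. with vehicle, test compound (20 mg-kg−1) or CB1 antagonist (5 mg-kg−1). After 30 min they received vehicle or WIN55,212-2 (5 mg-kg−1, i.p.). Cataleptic behaviour was scored 30 min after the WIN55,212-2 injection. n = 6. Analysis was ANOVA with Bonferroni post hoc tests. Error bars are SEM.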

Swiss mice [2] = experiment: Formalin plantar test with; assay type: in vivo, mouse; conditions: for Effect on analgesic effects of methanandamide in formalin test: 30 min before intraplantar formalin with mAEA 50 μg
Outline: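 Swiss mice were pretreated i.p. with vehicle, test compound (20 mg-kg−1) or CB1 antagonist (2 mg-kg−1). Intraplantar formalin followed 30 min later, with or without co-injected (R)-methanandamide (50 μg). Nociception was scored in the first phase (0–15 min) and second phase (15–45 min). n = 8–13. Analysis was repeated-measures ANOVA with Bonferroni tests. Error bars are SEM.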

ob/ob mice = experiment: Food intake and body-weight gain in ob/ob mice, daily treatment for 2 weeks; assay type: in vivo, mouse; conditions: 20 mg-kg−1 i.p. once daily for 2 weeks
Outline: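 Genetically obese ob/ob mice received test compound (20 mg-kg−1, i.p.) or vehicle once daily for 2 weeks. Food intake was recorded, and body weight was expressed as % change from day 0. n = 8 per group. Analysis was 2-way repeated-measures ANOVA with Bonferroni post hoc test. Error bars are SEM.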

[3] = Drug levels in plasma and tissues after systemic administration; assay type: in vivo, mouse
mice [4] = experiment: Motor activity in mice; assay type: in vivo, mouse; conditions: 20 mg-kg−1 i.p.; data not shown
Swiss mice [5] = experiment: Food intake over 24 h in Swiss mice; assay type: in vivo, mouse; conditions: 30 min before dark onset; for Effect on total food consumption: 20 mg-kg−1 i.p.
Outline: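 Male Swiss mice were dosed i.p. with test compound (5 or 20 mg-kg−1) or vehicle 30 min before dark onset. Cumulative food intake was monitored for 24 h. n = 12 per group. Data were analysed by 2-way repeated-measures ANOVA with Bonferroni post hoc test. Error bars are SEM.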

Swiss mice [6] = experiment: WIN55,212-2-induced hypothermia; assay type: in vivo, mouse
Outline: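 Swiss mice received a first i.p. injection of vehicle, test compound (20 mg-kg−1) or CB1 antagonist (2 mg-kg−1). A second injection of WIN55,212-2 (3 mg-kg−1, i.p.) followed 30 min later. Body temperature was read 30 min after WIN55,212-2. n = 5. Analysis was ANOVA with Bonferroni post hoc tests. Error bars are SEM.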

mouse CB2 receptors = experiment: cAMP accumulation in Hek-293 cells stably expressing mouse CB2 receptors; assay type: cell-based; conditions: isoproterenol 10 μM alone; basal 18 ± 2.4; n = 4

Chain of CB1 receptors (P20272 whole entry): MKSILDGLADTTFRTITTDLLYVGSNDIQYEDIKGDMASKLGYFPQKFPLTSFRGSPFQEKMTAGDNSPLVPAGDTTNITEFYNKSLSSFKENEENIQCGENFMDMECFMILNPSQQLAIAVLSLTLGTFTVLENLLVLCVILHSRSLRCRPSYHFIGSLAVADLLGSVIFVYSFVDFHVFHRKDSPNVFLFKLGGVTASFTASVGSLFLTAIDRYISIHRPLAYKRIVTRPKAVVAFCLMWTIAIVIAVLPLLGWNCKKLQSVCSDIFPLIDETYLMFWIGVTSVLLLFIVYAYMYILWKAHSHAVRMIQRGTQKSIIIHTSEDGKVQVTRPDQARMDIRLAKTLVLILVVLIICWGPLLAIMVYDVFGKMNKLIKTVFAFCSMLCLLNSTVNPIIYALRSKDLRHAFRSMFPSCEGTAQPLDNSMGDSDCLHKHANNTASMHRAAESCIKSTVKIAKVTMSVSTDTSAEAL

Cc1c(C(=O)c2ccccc2)c(N)c(-c2ccccc2)n1Cc1ccc(Cl)cc1 [URB447, [4-amino-1-(4-chlorobenzyl)-2-methyl-5-phenyl-1H-pyrrol-3-yl](phenyl)methanone]
Inhibition of basal GTPγS binding (CB1 receptors): failed to inhibit | Effect on WIN55,212-2-induced catalepsy (mice [1]; 20 mg-kg−1 i.p.): unaffected | Effect on analgesic effects of methanandamide in formalin test (Swiss mice [2]; 20 mg-kg−1 i.p.): completely blocked | Amount of food consumed throughout the treatment period (ob/ob mice): significant reduction | Body-weight gain (ob/ob mice): significant attenuation | Liver Cmax ([3]; 20 mg-kg−1 i.p.): 4.3 ± 0.7 nmol/g | Time of maximal tissue levels in liver ([3]; 20 mg-kg−1 i.p.): 15 min | Time of maximal tissue levels in white adipose fat ([3]; 20 mg-kg−1 i.p.): 15 min | Cmax ([3]; mouse, plasma, ip, 20 mg): 596 ± 117 nM | Tmax ([3]; mouse, plasma, ip, 20 mg): 30 min | Effect on motor activity (mice [4]): did not alter | Effect on food intake (Swiss mice [5]; 5 mg-kg−1 i.p.): no effect | Effect on total food consumption (Swiss mice [5]): drastically reduced

CCCCC/C=C\C/C=C\C/C=C\C/C=C\CCCC(=O)N[C@H](C)CO [(R)-methanandamide]
Effect on nocifensive behavior in the formalin plantar test (Swiss mice [2]; mAEA 50 μg co-injected with formalin): inhibits

Cc1c(C(=O)c2cccc3ccccc23)c2cccc3c2n1[C@H](CN1CCOCC1)CO3 [WIN55,212-2]
Time spent cataleptic in the ring catalepsy test (mice [1]; 5 mg-kg−1, scored 30 min later): significant increase | Body temperature effect (Swiss mice [6]; 3 mg-kg−1 i.p., 30 min after administration): maximal hypothermia

CC(C)NCC(O)c1ccc(O)c(O)c1 (stereo not drawn) [isoproterenol]
cAMP levels (mouse CB2 receptors): 56.2 ± 6 pmol/well

Cc1c(C(=O)NN2CCCCC2)nn(-c2ccc(Cl)cc2Cl)c1-c1ccc(Cl)cc1 [rimonabant]
Effect on WIN55,212-2-induced catalepsy (mice [1]; 5 mg-kg−1 i.p.): reversed | Effect on analgesic effects of methanandamide in formalin test (Swiss mice [2]; 2 mg-kg−1 i.p.): completely blocked | Effect on total food consumption (Swiss mice [5]): mimicked | Effect on WIN55,212-2-induced hypothermia (Swiss mice [6]; 2 mg-kg−1 i.p., 30 min pretreatment, WIN55,212-2 3 mg-kg−1 i.p.): attenuated
